The source of these data is ChEMBL document CHEMBL3853307, “Anti-inflammatory Effect of Methyl Gallate on Experimental Arthritis: Inhibition of Neutrophil Recruitment, Production of Inflammatory Mediators, and Activation of Macrophages” (J Nat Prod, 2016).

Active and inactive are the calls of the source. No cut-off for these calls is given here.

Broadly, the inhibition in vivo is the change of the read-out against control, counted positive when it falls.

For series [1], the system named is Mus musculus. In words: Antiinflammatory activity in C57BL/6 mouse assessed as inhibition of zymosan-induced TNFalpha production in cell-free supernatant of knee joint synovial washes at 7 mg/kg, po administered 1 hr prior to zymosan challenge measured at 6 to 24 hrs by sandwich ELISA method. The format is functional, organism-based. A digest of the protocol:
(§1)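 Male C57BL/6 mice (18−22 g), fasted overnight, dosed orally (in filtered water, 200 μL) or i.p. 1 h before i.a. zymosan (500 μg in 25 μL saline) into left knee; contralateral knee got vehicle. Synovial cavity washed twice with 150 μL PBS/10 mM EDTA at 6 and 24 h; washes spun 400g 10 min, 4 °C. Cytokines measured by sandwich ELISA, LTB4/PGE2 by EIA (pg/mL); six mice/group, two experiments.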

The subject of series [2] is Mus musculus. The experiment in a line: Antiinflammatory activity in C57BL/6 mouse assessed as inhibition of zymosan-induced knee joint edema formation at 0.7 to 70 mg/kg, po administered 1 hr prior to zymosan challenge measured at 6 hrs. The format is functional, organism-based. In short, it runs like this: (§2)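 Male C57BL/6 mice, fasted overnight, dosed orally (vehicle saline/water, 200 μL) or i.p. 1 h before zymosan (500 μg in 25 μL saline, i.a., left knee). Knee swelling measured as change in transverse diameter from basal by digital caliper (mm). Synovial washes (PBS/EDTA) counted on a particle counter; differentials from May-Grünwald-Giemsa cytospins, cells ×10^5/cavity. Sampled at 6 and/or 24 h; seven mice/group.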

Series [3] relates to Mus musculus. In words: Antiinflammatory activity in zymosan-induced C57BL/6 mouse pleurisy model assessed as reduction in protein extravasation in thoracic cavity at 10 to 50 mg/kg, po administered 1 hr prior to zymosan challenge measured after 4 hrs. In kind it is functional, organism-based. A digest of the protocol: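 Oral pretreatment 1 h before intrathoracic zymosan (100 μg/cavity in 100 μL saline). Cavities washed at 4 h with 1 mL PBS/10 mM EDTA. Total leukocytes counted on a particle counter, differentials from May-Grünwald-Giemsa cytospins (×10^6/cavity). Supernatant after 400g 10 min assayed for total protein by Bradford.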

Series [4] deals with Mus musculus. The experiment in a line: Antiinflammatory activity in C57BL/6 mouse assessed as inhibition of zymosan-induced mononuclear cells migration in articular cavity at 7 mg/kg, po administered 1 hr prior to zymosan challenge measured at 6 to 24 hrs. In kind it is functional, organism-based. A digest of the protocol:
as §2

Series [5] in a line: Cytotoxicity against mouse J774A.1 cells assessed as cell viability at 0.01 to 100 uM after 20 hrs by Alamar Blue assay relative to control. The format is toxicity, J774.A1. To be noted: read-out: Activity. A digest of the protocol:
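J774A.1 cells at 2.5 × 10^5 cells/well, 24 h pre-incubation at 37 °C, 5% CO2; fresh medium with or without Tween 20 (3%) or compound (0.01−100 μM), quadruplicate; 20 h incubation, then Alamar Blue added for 4 h; fluorescence read at ex 555/em 585 nm.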
In general terms: Resazurin is reduced to fluorescent resorufin, in cell work by metabolically active cells.

For series [6], the system named is Mus musculus. In words: Antiinflammatory activity in C57BL/6 mouse assessed as inhibition of zymosan-induced total leukocyte accumulation in articular cavity at 7 mg/kg, po administered 1 hr prior to zymosan challenge measured at 6 hrs. In kind it is functional, organism-based. In short, it runs like this: as §2
Another series concerns Neutrophil. In words: Antiinflammatory activity in C57BL/6 mouse neutrophils assessed as inhibition of CXCL1/KC-induced neutrophil chemotaxis at 0.1 to 1 uM preincubated for 1 hr followed by CXCL1/KC-induction measured after 1 hr by Wright-Giemsa staining-based light microscopic method. In kind it is functional, cell-based. In short, it runs like this:
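Bone marrow neutrophils from C57BL/6 femurs, purified on a 65%/72% Percoll gradient (~85−90% purity). 10^5 cells preincubated 1 h with compound or medium, then placed in a 48-well Boyden chamber over CXCL-1/KC (250 nM) across a 5 μm polycarbonate filter, 60 min at 37 °C, 5% CO2. Filter Wright-Giemsa stained; migrated cells counted in 15 fields; quadruplicate wells.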

Series [7] concerns Mus musculus. The experiment in a line: Antiinflammatory activity in C57BL/6 mouse assessed as inhibition of zymosan-induced knee joint edema formation at 7 mg/kg, po administered 1 hr prior to zymosan challenge measured at 24 hrs relative to control. In kind it is functional. To be noted: C57BL/6, Knee joint. A digest of the protocol: as §2
A further series concerns J774.A1. The experiment in a line: Antiinflammatory activity in mouse J774A.1 cells assessed as inhibition of zymosan and IFNgamma-induced cytoplasmic calcium flux at 1 uM preincubated for 1 hr followed by zymosan and IFNgamma addition measured over 10 mins by FLIPR assay. The format is functional, cell-based. A digest of the protocol: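 J774A.1 macrophages preincubated 1 h with HBSS or compound (1 μM), then stimulated with zymosan plus IFN-γ. Intracellular calcium followed over 600 s with a FLIPR Calcium Plus kit; mean signal from 360−600 s after stimulus used for analysis; quadruplicate wells.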

In series [8] the test system is Mus musculus. The experiment in a line: Antiinflammatory activity in C57BL/6 mouse assessed as inhibition of zymosan-induced CXCL1/KC production in cell-free supernatant of knee joint synovial washes at 7 mg/kg, po administered 1 hr prior to zymosan challenge measured at 6 to 24 hrs by sandwich ELISA method. In kind it is functional, organism-based. In short, it runs like this:
as §1
On the technique in general: An ELISA detects its analyte on a solid surface through an enzyme-linked reagent.

Series [9] concerns Mus musculus. In words: Antiinflammatory activity in C57BL/6 mouse assessed as inhibition of zymosan-induced knee joint edema formation at 7 mg/kg, po administered 1 hr prior to zymosan challenge measured at 6 hrs relative to control. To be noted: C57BL/6, Knee joint. The format is functional. In short, it runs like this: as §2
In series [10] the test system is Mus musculus. In words: Antiinflammatory activity in C57BL/6 mouse assessed as inhibition of zymosan-induced bleeding in synovial tissue at 7 mg/kg, po administered 1 hr prior to zymosan challenge measured at 6 to 24 hrs by hematoxylin and eosin staining-based optical microscopy. The format is functional, organism-based. In short, it runs like this: (§3)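 Mice dosed orally or i.p. 1 h before i.a. zymosan (500 μg/cavity) or saline. Whole knees taken at 6 and 24 h from six mice, fixed in 10% formalin 48 h, decalcified in 10% EDTA/PBS 1−2 weeks, paraffin-embedded. 5 μm sections H&E-stained and examined by light microscopy. Parameter scores summed into an arthritis index; means ± SEM, two experiments.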

For series [11], the system named is Mus musculus. The experiment in a line: Antiinflammatory activity in C57BL/6 mouse assessed as inhibition of zymosan-induced total leukocyte accumulation in articular cavity at 7 mg/kg, po administered 1 hr prior to zymosan challenge measured at 24 hrs. In kind it is functional, organism-based. In short, it runs like this: as §2
Series [12] deals with Mus musculus. The experiment in a line: Antiinflammatory activity in C57BL/6 mouse assessed as inhibition of zymosan-induced total leukocyte recruitment in synovial cavity at 0.7 to 70 mg/kg, po administered 1 hr prior to zymosan challenge measured after 6 to 24 hrs by particle counting method. In kind it is functional, organism-based. A digest of the protocol:
as §2

For series [13], the system named is Mus musculus. In words: Antiinflammatory activity in C57BL/6 mouse assessed as inhibition of zymosan-induced arthritis score at 7 mg/kg, po administered 1 hr prior to zymosan challenge measured at 6 to 24 hrs by hematoxylin and eosin staining-based optical microscopy. The format is functional, organism-based. In short, it runs like this:
as §3

For series [14], the system named is Mus musculus. In words: Antiinflammatory activity in C57BL/6 mouse assessed as inhibition of zymosan-induced neutrophil migration in articular cavity at 7 mg/kg, po administered 1 hr prior to zymosan challenge measured at 6 hrs relative to control. The format is functional. Particulars: C57BL/6, po. In short, it runs like this: as §2
Series [15] relates to Mus musculus. In words: Antiinflammatory activity in C57BL/6 mouse assessed as inhibition of zymosan-induced IL-1beta production in cell-free supernatant of knee joint synovial washes at 7 mg/kg, po administered 1 hr prior to zymosan challenge measured at 6 to 24 hrs by sandwich ELISA method. The format is functional, organism-based. In short, it runs like this: as §1

Turning to `COC(=O)c1cc(O)c(O)c(O)c1` [GALLIC ACID METHYL ESTER], the inhibition result with Mus musculus [1], in the series on Mus musculus [2], with Mus musculus [4], with Mus musculus [6], in the series with Neutrophil and in the series on J774.A1 was “Active” each time. The inhibition entry with Mus musculus [8], in the series with Mus musculus [10], with Mus musculus [11], in the series with Mus musculus [12], with Mus musculus [13] and with Mus musculus [15] was “Active” in each case. In addition, the outcome with Mus musculus [3] was Active. Further, the viability at 20 h, up to 100 µM in [5] is at least 95%. Also, the values for the inhibition in vivo at 7 mg/kg in the series with Mus musculus [7], in the series with Mus musculus [9] and with Mus musculus [14] were 49%, 24% and 64%, respectively.
